{"source": "ChEMBL document CHEMBL1926618", "about": "“Homosecoiridoids from the flower buds of Lonicera japonica” (2011)", "key": {"Liver microsomes": {"tested_on": "Liver microsomes", "experiment": "Antioxidant activity against Fe2+-cystine induced lipid peroxidation in rat liver microsomes at 10 uM", "assay_type": "functional", "conditions": "Microsome"}, "A549": {"tested_on": "A549", "experiment": "Cytotoxicity against human A549 cells at 10 uM after 96 hrs by MTT assay", "assay_type": "functional, cell-based"}, "HCT-8": {"tested_on": "HCT-8", "experiment": "Cytotoxicity against human HCT8 cells at 10 uM after 96 hrs by MTT assay", "assay_type": "functional, cell-based"}, "KETR3": {"tested_on": "KETR3", "experiment": "Cytotoxicity against human Ketr3 cells at 10 uM after 96 hrs by MTT assay", "assay_type": "functional, cell-based"}, "MCF7": {"tested_on": "MCF7", "experiment": "Cytotoxicity against human MCF7 cells at 10 uM after 96 hrs by MTT assay", "assay_type": "functional, cell-based"}, "BGC-823": {"tested_on": "BGC-823", "experiment": "Cytotoxicity against human BGC823 cells at 10 uM after 96 hrs by MTT assay", "assay_type": "functional, cell-based"}, "Bel-7402": {"tested_on": "Bel-7402", "experiment": "Cytotoxicity against human Bel7402 cells at 10 uM after 96 hrs by MTT assay", "assay_type": "functional, cell-based"}, "[1]": {"biological_target": "T1, Tyrosine-protein phosphatase non-receptor type 1 (Homo sapiens) (UniProt P18031)", "T1 sequence (whole entry)": "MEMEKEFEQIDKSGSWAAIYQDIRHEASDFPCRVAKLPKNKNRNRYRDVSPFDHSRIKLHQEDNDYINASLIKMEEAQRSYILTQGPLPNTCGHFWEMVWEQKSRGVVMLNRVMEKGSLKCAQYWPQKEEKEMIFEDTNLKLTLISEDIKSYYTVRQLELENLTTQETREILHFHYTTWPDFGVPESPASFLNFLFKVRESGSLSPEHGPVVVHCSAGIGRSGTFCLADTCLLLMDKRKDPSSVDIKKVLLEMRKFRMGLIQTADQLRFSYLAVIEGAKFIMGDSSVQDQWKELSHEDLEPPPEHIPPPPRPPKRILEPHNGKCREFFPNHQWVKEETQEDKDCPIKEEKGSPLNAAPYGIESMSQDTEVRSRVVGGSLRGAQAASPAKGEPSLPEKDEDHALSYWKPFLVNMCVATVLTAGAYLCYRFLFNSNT", "experiment": "Inhibition of GST-tagged human PTP1B PTPase activity using p-NPP as substrate at 10 uM after 10 mins by spectrophotometry"}, "[2]": {"tested_on": "Human immunodeficiency virus 1", "experiment": "Antiviral activity against HIV1 infected in 293T cells at 10 uM pretreated for 15 mins prior infection measured after 48 hrs by luciferase reporter gene assay", "assay_type": "functional, organism-based"}, "[3]": {"experiment": "Antiinflammatory activity in rat polymorphonuclear leukocytes assessed as inhibition of platelet-activating factor-induced glucuronidase release at 10 uM preincubated for 15 mins before challenge by spectrophotometry", "assay_type": "functional"}, "[4]": {"biological_target": "Signal transducer and activator of transcription 3 (Homo sapiens) (UniProt P40763)", "sequence (P40763 whole entry)": "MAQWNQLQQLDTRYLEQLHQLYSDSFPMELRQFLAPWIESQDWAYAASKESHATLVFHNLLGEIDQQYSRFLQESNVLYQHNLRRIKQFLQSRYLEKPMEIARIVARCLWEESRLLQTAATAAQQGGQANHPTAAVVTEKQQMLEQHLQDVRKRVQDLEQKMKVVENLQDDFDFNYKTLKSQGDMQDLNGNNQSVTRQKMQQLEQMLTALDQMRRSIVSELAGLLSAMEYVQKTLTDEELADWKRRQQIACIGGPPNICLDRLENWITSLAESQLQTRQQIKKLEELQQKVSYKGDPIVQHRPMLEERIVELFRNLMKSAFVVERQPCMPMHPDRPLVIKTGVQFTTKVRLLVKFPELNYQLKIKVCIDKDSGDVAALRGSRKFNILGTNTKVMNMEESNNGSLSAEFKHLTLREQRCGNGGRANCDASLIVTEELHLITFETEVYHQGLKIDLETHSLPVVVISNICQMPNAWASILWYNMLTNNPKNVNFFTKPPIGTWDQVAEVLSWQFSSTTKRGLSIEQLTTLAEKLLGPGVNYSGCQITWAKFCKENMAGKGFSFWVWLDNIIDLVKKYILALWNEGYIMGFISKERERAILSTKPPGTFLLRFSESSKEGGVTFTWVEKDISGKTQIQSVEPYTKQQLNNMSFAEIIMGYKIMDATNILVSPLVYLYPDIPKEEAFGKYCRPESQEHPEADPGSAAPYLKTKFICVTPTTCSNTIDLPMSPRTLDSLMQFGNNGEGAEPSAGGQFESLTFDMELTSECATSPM", "experiment": "Inhibition of STAT-3 activity in HELF cells at 10 uM", "assay_type": "cell-based", "in_short": "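HELF cells grown in DMEM with 10% FCS under humidified 5% CO2, transfected with pSTAT-3-TA-luc firefly luciferase reporter plasmid by lipofectamine 2000. After 24 h, treated in 5% FBS with compound or DMSO for 24 h. Luciferase activity read in cell lysates by luminometer; activity expressed relative to DMSO-treated transfected cells set at 100%.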"}, "PC-12": {"tested_on": "PC-12", "experiment": "Neuroprotective activity against glutamate-induced neurotoxicity in rat PC12 cells at 10 uM preincubated for 24 hrs prior challenge measured after 24 hrs by MTT assay", "assay_type": "functional, cell-based"}}, "note": "Calls of active or inactive are those of the source. No cut-off for these calls is given here.", "data": [{"smiles": "C=C[C@H]1[C@H](O[C@@H]2O[C@H](CO)[C@@H](O)[C@H](O)[C@H]2O)OC=C(C(=O)O)[C@H]1C[C@H]1OC(=O)C(O)=C1c1ccccc1", "note": "[LONIPHENYRUVIRIDOSIDE D]", "values": [{"measurement": "Activity", "setting": "Liver microsomes", "value": "inactive"}, {"measurement": "Activity", "setting": "A549", "value": "inactive"}, {"measurement": "Activity", "setting": "HCT-8", "value": "inactive"}, {"measurement": "Activity", "setting": "KETR3", "value": "inactive"}, {"measurement": "Activity", "setting": "MCF7", "value": "inactive"}, {"measurement": "Activity", "setting": "BGC-823", "value": "inactive"}, {"measurement": "Activity", "setting": "Bel-7402", "value": "inactive"}, {"measurement": "inhibition", "setting": "[1]", "value": "inactive"}, {"measurement": "Activity", "setting": "[2]", "value": "inactive"}, {"measurement": "inhibition at 10 µM", "setting": "[3]", "value": "< 30", "unit": "%"}, {"measurement": "inhibition", "setting": "[4]", "value": 48.8, "unit": "%"}, {"measurement": "Activity", "setting": "PC-12", "value": "inactive"}]}]}
